Activity calls are given as the source filed them. The calls are words filed in the database; no cut-off is given here.
Experiments:
Bacillus subtilis [1] = assay: Antimicrobial activity against Bacillus subtilis assessed as growth inhibition at 91 ug/ml after 24 hrs by spectrophotometry; format: functional; details: read-out: GI
Summary of the method: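 Primary screen of Bacillus subtilis growth in the presence of test compound at 91 µg/mL.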

Pseudomonas fluorescens [2] = assay: Antimicrobial activity against Pseudomonas fluorescens assessed as growth inhibition at 91 ug/ml after 24 hrs by spectrophotometry; format: functional; details: read-out: GI
KB [3] = assay: Cytotoxicity against human KB cells assessed as growth inhibition at 50 ug/ml after 24 hrs by crystal violet staining method; format: functional; details: read-out: GI
Pseudomonas fluorescens [4] = assay: Antimicrobial activity against Pseudomonas fluorescens assessed as growth inhibition at 75 ug/ml after 24 hrs by spectrophotometry; format: functional; details: read-out: GI
Bacillus subtilis [5] = assay: Antimicrobial activity against Bacillus subtilis assessed as growth inhibition at 75 ug/ml after 24 hrs by spectrophotometry; format: functional; details: read-out: GI
KB [6] = assay: Cytotoxicity against human KB cells assessed as growth inhibition at 12.5 ug/ml after 24 hrs by crystal violet staining method; format: functional; details: read-out: GI
L1210 (Mus musculus) [7] = assay: Potentiation of mitomycin C-induced antitumor activity against mouse L1210 cells allografted in BDF1 mouse administered ip on days 2 to 6 post challenge relative to control
L1210 (Mus musculus) [8] = assay: Potentiation of actinomycin D-induced antitumor activity against mouse L1210 cells allografted in BDF1 mouse administered ip on days 2 to 6 post challenge relative to control
Bacillus subtilis [9] = assay: Antimicrobial activity against Bacillus subtilis assessed as growth inhibition after 24 hrs by spectrophotometry; format: functional, organism-based
Pseudomonas fluorescens [10] = assay: Antimicrobial activity against Pseudomonas fluorescens assessed as growth inhibition after 24 hrs by spectrophotometry; format: functional, organism-based
KB [11] = assay: Cytotoxicity against human KB cells assessed as growth inhibition after 24 hrs by crystal violet staining method; format: functional, cell-based

Row | Structure (SMILES) | inhibition of growth at 91 µg/mL (Bacillus subtilis [1]) | inhibition of growth at 91 µg/mL (Pseudomonas fluorescens [2]) | other results
1 | O=C1CCS(=O)(=O)c2ccccc21 | 100% | 0% | inhibition of growth at 50 µg/mL (KB [3]): 17%
2 | O=S1(=O)Cc2cn[nH]c2-c2ccccc21 | 0% |  | 
3 | O=C1NN=C2CCSCC12 (centres undefined) | 0% | 0% | 
4 | O=S1(=O)Cc2c[n+]([O-])n(-c3ccccc3)c2-c2ccccc21 | 0% | 0% | 
5 | c1ccc2c(c1)SCc1cn[nH]c1-2 |  |  | inhibition of growth at 75 µg/mL (Pseudomonas fluorescens [4]): 0%; inhibition of growth at 75 µg/mL (Bacillus subtilis [5]): 100%; inhibition of growth at 12.5 µg/mL (KB [6]): 28%; T/C (L1210 (Mus musculus) [7]): 10%; Activity (L1210 (Mus musculus) [8]): inactive
6 | c1n[nH]c2c1CSCC2 | 0% | 0% | 
7 | O=S1(=O)Cc2cnoc2-c2ccccc21 | 0% |  | 
8 | O=c1[nH]n(-c2ccccc2)c2c1CSCC2 | 0% | 0% | 
9 | c1ccc2c(c1)SCc1cnoc1-2 | 100% | 0% | inhibition of growth at 50 µg/mL (KB [3]): 100%
10 | c1ccc(-n2ncc3c2-c2ccccc2SC3)cc1 |  |  | growth inhibition (GI) (Bacillus subtilis [9]): inactive; growth inhibition (GI) (Pseudomonas fluorescens [10]): inactive; growth inhibition (GI) (KB [11]): inactive
